The array DNA melting data of Ke et al. (doi:10.1101/2024.01.08.574731)

Legend:
[1] = folding enthalpy; higher = less favourable; fluorescence melt of hairpins on a sequencing array, two-state fit; details: sodium 0.088 M
How it was run: (§1)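 Cy3 fluorescence of library hairpins on a sequenced MiSeq flow cell, with annealed Cy3 and quencher oligos, was imaged in 50 mM Na-HEPES pH 8.0, 25 mM NaCl in 2.5 °C steps up to 60 °C. Signals were normalised to pre-quench Cy3 and to control variants. Melting temperature and folding enthalpy came from bootstrapped two-state fits, inverse-variance combined over four replicates. Fitted temperatures were raised by 9.35 °C to match UV melts.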

[2] = melting temperature; fluorescence melt of hairpins on a sequencing array, two-state fit, raised by 9.35 °C to match UV melts; details: sodium 0.088 M
How it was run: as §1

Sequence | folding enthalpy [1] [kcal/mol] | Tm [2] [°C]
GTGGTAGGAAACTACTGC (..((((....))))..) | -18.2 | 36.1
GTGGTAGGAAACTGCTAC ((.(.((....)).).)) | -17.7 | 32.1
GTGGTCACGAAAGTGCAC (((..(((....)))))) | -16.1 | 39.9
GTGGTCCGAAAGGAACAC (((.(((....))).))) | -33.6 | 65.4
GTGGTCGAAAGACAACAC ((((((....)))..))) | -18.7 | 46.8
GTGGTCGAAAGACGCCAC ((((((....)))..))) | -15.9 | 39.6
GTGGTCGAAAGACTACAC ((((((....)))..))) | -15.7 | 48.2
GTGGTCGAAAGACTTCAC ((((((....)))..))) | -15.2 | 31.9
GTGGTCGGAAACGACCGC (.(((((....))))).) | -17.8 | 63
GTGGTCGGAAACGGCTAC ((.(.((....)).).)) | -25.8 | 44.5
GTGGTGGGAAACCGTCAC (((..((....))..))) | -19.8 | 38.4
GTGGTGGGAAACTACCGC (.(((.(....).))).) | -28.4 | 42.7
GTGGTGTCGAAAGACCAC (((..(((....)))))) | -16.8 | 47.6
GTGGTTCGAAAGAAACAC (((.(((....))).))) | -48.8 | 55.8
GTGGTTGGAAACAACCGC (.(((((....))))).) | -31 | 55.7
GTGGTTGGAAACAACTGC (..((((....))))..) | -17.6 | 43.4
GTGTAACCGAAAGGTCAC (((..(((....)))))) | -22.6 | 43.6
GTGTAAGGAAACTTACGC (.(((((....))))).) | -25.7 | 45.3
GTGTACCGAAAGGTCCAC (((.(((....))).))) | -31 | 48.1
GTGTACGAAAGTAAACAC ((((((....)))..))) | -25.1 | 42.6
GTGTACGAAAGTAGCAC ((((((....))).))) | -23.6 | 42.9
GTGTACGAAAGTAGTCAC ((((((....)))..))) | -12.2 | 30.9
GTGTACGGAAACGTGCAC (((.(((....))).))) | -28.3 | 55.3

Sequence | folding enthalpy [1] [kcal/mol] | Tm [2] [°C]
GTGTAGCGAAAGCTCCAC (((.(((....))).))) | -31.7 | 48
GTGTAGCGAAAGCTTCAC (((.(((....))).))) | -32 | 51.8
GTGTAGGCGAAAGCCCAC (((..(((....)))))) | -17.4 | 44.5
GTGTAGGGAAACCTATGC (..((((....))))..) | -12.2 | 30.9
GTGTAGGGAAACCTGCAC (((.(((....))).))) | -29.7 | 50.3
GTGTATGGAAACACACAC ((((.((....)).)))) | -26.1 | 38.1
GTGTATGGAAACATACAC (((((((....))))))) | -42 | 57.2
GTGTCAGGAAACTGGCAC (((.(((....))).))) | -39.4 | 54.4
GTGTCATCGAAAGATCAC (((..(((....)))))) | -17.1 | 32.4
GTGTCCGAAAGGAGTCAC ((((((....)))..))) | -19.1 | 35
GTGTCCGAAAGGATGCAC ((((((....)))..))) | -15.8 | 42.9
GTGTCCGAAAGGATTCAC ((((((....)))..))) | -16.3 | 35.3
GTGTCCGGAAACGGATAC ((.((((....)))).)) | -38.6 | 53.3
GTGTCGCCGAAAGGCCAC (((..(((....)))))) | -15 | 44.4
GTGTCGCGAAAGCGTCAC (((.(((....))).))) | -31.9 | 63
GTGTCTGGAAACGGACAC (((((.(....).))))) | -41.3 | 54
GTGTGAACGAAAGTTCAC (((..(((....)))))) | -12.9 | 65.6
GTGTGAGGAAACTTACGC (.((.((....)).)).) | -17.7 | 33.7
GTGTGAGGAAACTTGCAC (((..((....))..))) | -28 | 35.1
GTGTGCGAAAGCACGCAC ((((((....)))..))) | -9.49 | 61.1
GTGTGCGAAAGCATTCAC ((((((....)))..))) | -15.8 | 38.3
GTGTGCGGAAACACACAC (((((.(....).))))) | -36.2 | 51.8
GTGTGCGGAAACGCGCAC (((.(((....))).))) | -27.7 | 67.7

Sequence | folding enthalpy [1] [kcal/mol] | Tm [2] [°C]
GTGTGGGGAAACCTACGC (.((.((....)).)).) | -24.1 | 39.2
GTGTGTCGAAAGACTCAC (((.(((....))).))) | -40.9 | 53.2
GTGTGTGGAAACGTACAC ((((..(....)..)))) | -23.5 | 42
GTGTTACGAAAGTACCAC (((.(((....))).))) | -29.4 | 43.2
GTGTTAGAAATAACAC ((((((....)))))) | -28.6 | 47.1
GTGTTAGGAAACTAGCAC (((.(((....))).))) | -31.2 | 42.9
GTGTTCGAAAGAACCCAC ((((((....)))..))) | -11.7 | 33.1
GTGTTCGAAAGAATGCAC ((((((....)))..))) | -19.1 | 33.5
GTGTTCGAAAGAATTCAC ((((((....)))..))) | -10.3 | 28.8
GTGTTCGGAAACGAACGC (.(((((....))))).) | -30.3 | 59.6
GTGTTCGGAAACGGATAC ((.(.((....)).).)) | -25.8 | 33.6
GTGTTCTCGAAAGAGCAC (((..(((....)))))) | -24.7 | 41.8
GTGTTGCGAAAGCACAC (((.(((....)))))) | -33.8 | 56.3
GTGTTGCGAAAGCACCAC (((.(((....))).))) | -30.7 | 51.2
GTGTTGGGAAACCAATAC ((.((((....)))).)) | -41.5 | 45.7
GTGTTGGGAAACCAGTAC ((..(((....)))..)) | -11 | 25
GTGTTGGGAAACCGACAC ((((.((....)).)))) | -45.5 | 53.6
GTGTTTCGAAAGAACCAC (((.(((....))).))) | -30.7 | 43
GTGTTTGGAAACAAACGC (.(((((....))))).) | -32.3 | 51
GTTAAACGAAAGTTAAC (((.(((....)))))) | -17.2 | 34.6
GTTAAACGAAAGTTCAAC (((.(((....))).))) | -22.6 | 30.3
GTTAAAGGAAACTTTAGC (.(((((....))))).) | -20.6 | 27.6
GTTAACGAAAGTTACAAC ((((((....)))..))) | -12.3 | 25.6

Sequence | folding enthalpy [1] [kcal/mol] | Tm [2] [°C]
GTTAACGAAAGTTTAAC ((((((....))).))) | -17 | 34.6
GTTAACGGAAACGTCAAC (((.(((....))).))) | -15.2 | 34.2
GTTAAGCGAAAGCTGAAC (((.(((....))).))) | -23.2 | 48.2
GTTAAGGGAAACCTTAAC (((((((....))))))) | -39.2 | 50.5
GTTAAGGGAAACCTTGAC ((.((((....)))).)) | -29.3 | 37.4
GTTAAGTCGAAAGACAAC (((..(((....)))))) | -13.4 | 27.8
GTTACCGAAAGGTAAAAC ((((((....)))..))) | -13.2 | 34.7
GTTACCGAAAGGTGAAAC ((((((....)))..))) | -9.44 | 27.5
GTTACCGAAAGGTTAAC ((((((....))).))) | -15.4 | 41.9
GTTACCGGAAACGGTGAC ((.((((....)))).)) | -30.4 | 51.2
GTTACGACGAAAGTCAAC (((..(((....)))))) | -12.3 | 25.5
GTTACGCGAAAGCGAAAC (((.(((....))).))) | -23.5 | 51.1
GTTACTGGAAACGGTAAC (((((.(....).))))) | -32.2 | 43.9
GTTAGACCGAAAGGTAAC (((..(((....)))))) | -11.2 | 30.2
GTTAGAGGAAACTCTAAC (((((((....))))))) | -39.7 | 51.6
GTTAGAGGAAACTCTGAC ((.((((....)))).)) | -31.4 | 37.1
GTTAGAGGAAACTTTAAC ((((.((....)).)))) | -15.5 | 27.5
GTTAGCACGAAAGTGAAC (((..(((....)))))) | -11.6 | 27
GTTAGCGAAAGCTCTAAC ((((((....)))..))) | -8.83 | 25.6
GTTAGCGAAAGCTGAAC ((((((....))).))) | -13.2 | 38.4
GTTAGCGAAAGCTTAAC ((((((....))).))) | -13.9 | 42.8
